Bioassay records: PubChem BioAssay, several laboratories
Shown are actives, neighbours in structure and some others; about 0.99% of the full set was active somewhere.
STK33 inh: inhibitors of human STK33 kinase; Q9BYT3; purified STK33, MBP phosphorylation, ADP-Glo luminescence; inhibition, % at 10 µM; 0.073% of 320,000 active; AID 2661;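 active = inhibition at or above 25%, using the most active replicate where run in duplicate; inactive = inhibition below 25%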
GSK3beta inhib: blocks human GSK3beta kinase activity | P49841 | activity score (negative = inhibition), % at 10 µM | 0.038% of 300,000 active | GST-GSK3beta kinase, ADP-Glo luminescence, 60 min; hits give low values;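 active = more than half of replicate wells score below -50%, meaning over 50% inhibition versus plate controls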
Target sequence (P49841 whole entry, looked up): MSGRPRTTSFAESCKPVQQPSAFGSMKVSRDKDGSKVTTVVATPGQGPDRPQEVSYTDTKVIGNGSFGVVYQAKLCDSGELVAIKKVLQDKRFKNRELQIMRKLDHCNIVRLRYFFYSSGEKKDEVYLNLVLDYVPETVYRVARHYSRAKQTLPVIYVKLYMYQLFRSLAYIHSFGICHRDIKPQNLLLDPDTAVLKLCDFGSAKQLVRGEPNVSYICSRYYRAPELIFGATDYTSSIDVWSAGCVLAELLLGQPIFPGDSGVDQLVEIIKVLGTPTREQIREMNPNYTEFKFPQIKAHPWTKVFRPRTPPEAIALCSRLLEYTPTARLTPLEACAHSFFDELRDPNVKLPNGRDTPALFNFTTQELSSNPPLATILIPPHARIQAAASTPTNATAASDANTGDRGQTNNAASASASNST
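Test system: GST-tagged human GSK3beta kinase, cell-free; evaluation: activity score scaled between in-plate DMSO and GW8510 controls; measured by: ADP-Glo luminescence; incubation: 60 min reaction, RT; benchmarks: DMSO and 20 µM GW8510; reagent: peptide substrate plus 25 µM ATP (final); medium: Tris/MgCl2 kinase buffer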
Rin1-Abl PPI inh: human Rin1-Abl interaction inhibition; TR-FRET Rin1/Abl binding, biochemical; AID 588664; inhibition, % at 7.35 µM; 0.4% of 360,000 active; P00519+Q13671; in the data active = inhibition above about 5%, passing the limit was not always enough
DYRK1A inh: inhibitors of rat Dyrk1A kinase; Q63470; ADP-Glo luminescence, NFATc1 peptide; inhibition, % at 12.5 µM; 0.43% of 310,000 active; in the data active = inhibition above about 50%
GSK3A inh: inhibitors of human GSK-3 alpha kinase; ADP-Glo luminescence, 60 min; inhibition, % at 10 µM; 0.1% of 320,000 active; AID 2650;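 active = more than half of replicates show inhibition above 20%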;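 also: GST-tagged GSK-3 alpha with peptide substrate and 25 µM ATP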
Arr AP2 block: blocks beta-arrestin peptide binding to AP2 adaptin | FITC-arrestin peptide / GST-AP2 beads, flow cytometry; AP2 beta2 appendage carries R879A mutation | 0.31% of 340,000 active | inhibition, % at 10 µM;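 active = inhibition above a set limit, near 3 SD of compounds lacking own fluorescence, cut at about 54% in these data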
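System: GST-AP2 R879A glutathione beads; medium: PBS, Tween 20 0.05%, BSA 0.1%; reagent: fluorescein-tagged arrestin peptide at 50 nM final; schedule: pre-incubation 12 min, peptide binding 1 h, room temperature; detection: flow cytometry, FL1 (488/535 nm); read-out: inhibition as reduced fluorescein signal on beads, percent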
Rin1 Abl conf: Rin1-Abl interaction inhibition confirmation. shares compounds with Rin1-Abl PPI inh. TR-FRET Rin1-Abl binding, purified proteins. inhibition, % at 7.35 µM. 49% of 1,300 active
GFP quench-1: quenches GFP fluorescence, counter-screen for Rin1-Abl inhibitors; AID 602125; shares compounds with Rin1-Abl PPI inh; 8.5% of 1,300 active; inhibition, % at 6.75 µM; inhibitors/quenchers counterscreen;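 also: ABL1-eGFP fusion protein alone without its partner RIN1-SBP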
GFP quench dose: quenches GFP in dose response, Rin1-Abl counter-screen; IC50, µM; GFP fluorescence interference/quenching counterscreen; shares compounds with Rin1-Abl PPI inh; AID 602182; 230 tested, under 10 active; call rule not given here;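 also: ABL1-eGFP fusion protein alone without its RIN1 binding partner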
GFP quench-2: counter-screen for Rin1-Abl interaction inhibitors: GFP fluorescence quenching; AID 602397; GFP fluorescence quenching counterscreen, biochemical; 25 tested, under 10 active; shares compounds with Rin1-Abl PPI inh; IC50, µM; call rule not given here
Large screens that a line does not name were inactive (follow-up assays come after a bar, where shown). Rule as the data show it, unless noted: active = inhibition above about 6.5%; inactive = the rest.

O=C(c1cc(COc2ccc(F)cc2Cl)on1)N1CCCCC1c1cccnc1 (configuration not stated)	none
CC(=O)c1ccc(N2CC(C)(C)C2=O)cc1	none
CCC1CCCCN1S(=O)(=O)c1ccc(NC(=O)c2cccs2)cc1 (configuration not stated)	Rin1-Abl PPI inh 10 | Rin1 Abl conf inactive | GFP quench-1 inactive
N#CCCN(C(=O)COC(=O)c1ccc2c(=O)n3c(nc2c1)CCC3)c1ccccc1	Rin1-Abl PPI inh 12.0 | Rin1 Abl conf inactive | GFP quench-1 inactive
Cc1nc(CN2CCCCC2)cc(=O)[nH]1	Rin1-Abl PPI inh 9.8 | Rin1 Abl conf inactive | GFP quench-1 inactive
CCN(CC)C(=O)c1cn(-c2cccc(OC)c2)c(=O)c2ccccc12	none
O=C(O)c1cccc(Cn2c(Cl)c(/C=N/NC(=O)c3ccccc3O)sc2=O)c1	Rin1-Abl PPI inh 5.2 | Rin1 Abl conf inactive | GFP quench-1 inactive
O=C(O)c1cccc(S(=O)(=O)Nc2ccc(N3CCCCC3)cc2)c1	none (no result: GSK3beta inhib)
Cc1cccc(C(=O)N2CCCC(CCC(=O)N3CCN(c4ccccn4)CC3)C2)c1 (configuration not stated)	Rin1-Abl PPI inh 8.8 | Rin1 Abl conf inactive | GFP quench-1 inactive
COc1cc(N)c2ncccc2c1Br	Rin1-Abl PPI inh 13 (no result: STK33 inh, GSK3beta inhib, GSK3A inh) | Rin1 Abl conf inactive | GFP quench-1 inactive
Oc1ccc(/C=N/Nc2ncc(Br)cn2)c(O)c1	Rin1-Abl PPI inh 12.3 | Rin1 Abl conf 9.9 | GFP quench-1 inactive
O=C(NC1CCN(Cc2ccccc2)CC1)c1ccc2c(c1)[nH]c(=O)n2Cc1ccc(F)cc1	Rin1-Abl PPI inh 10 | Rin1 Abl conf 13 | GFP quench-1 inactive
CN(C)CCNc1ncnc2c1sc1nc(N3CCOCC3)c3c(c12)CC(C)(C)SC3	Rin1-Abl PPI inh 27.0 | Rin1 Abl conf 25.9 | GFP quench-1 inactive | GFP quench dose inactive
C[C@H](CO)N1C[C@H](C)[C@@H](CN(C)Cc2ccc(Oc3ccccc3)cc2)Oc2c(NC(=O)c3ccncc3)cccc2C1=O	Rin1-Abl PPI inh 30 (no result: GSK3beta inhib) | Rin1 Abl conf 28 | GFP quench-1 inactive
COCCN=c1scc(-c2cccs2)n1/N=C/c1ccc(O)c(O)c1O	Rin1-Abl PPI inh 13 | Rin1 Abl conf 11 | GFP quench-1 10
Cc1nc(SCC(=O)Nc2ccccc2Cl)c2c(C)c(C)sc2n1	none (no result: GSK3beta inhib)
O=C(CSc1nc2ccccc2c(=O)n1CC1CCCO1)NCCc1ccccc1 (configuration not stated)	none
COc1ccc(CNC(=O)Nc2nc(C(N)c3ccccc3)cs2)cc1 (configuration not stated)	none (no result: STK33 inh, GSK3beta inhib, DYRK1A inh, GSK3A inh, Arr AP2 block)
COc1cc(C(=O)COC(=O)c2cc([N+](=O)[O-])ccc2N2CCOCC2)ccc1OC(F)F	none (no result: GSK3beta inhib)
CC(C)Cn1c(N)c(C(=O)COC(=O)c2cc3ccccc3cc2O)c(=O)n(C)c1=O	none (no result: GSK3beta inhib)
